Active and inactive are the calls of the source. No cut-off for these calls is given here.
Experiments:
SH-SY5Y [1] = assay: Neuroprotective activity against MPP+-induced neuronal cell death in human SH-SY5Y cells assessed as cell viability at 3 uM pretreated for 2 hrs before MPP+ administration measured after 4 hrs by MTT assay; type: functional
How it was run: (§1)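 SH-SY5Y cells grown at 37 °C in DMEM with 10% heat-inactivated FBS and penicillin/streptomycin, detached with 1 mM EGTA in PBS for 15 min, seeded at 1 × 10^4 cells/well and incubated 24 h. Cells were pretreated 2 h with compound at 3, 10 or 30 μM, then exposed to MPP+ medium. MTT was added to 0.5 mg/mL final, incubated 4 h, and formazan read at 550 nm. Guanosine served as positive control. Triplicates, mean ± SEM, ANOVA with Student–Newman–Keuls test.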

SH-SY5Y [2] = assay: Neuroprotective activity against MPP+-induced neuronal cell death in human SH-SY5Y cells assessed as cell viability at 30 uM pretreated for 2 hrs before MPP+ administration measured after 4 hrs by MTT assay; type: functional; how it was run: as §1
SH-SY5Y [3] = assay: Neuroprotective activity against MPP+-induced neuronal cell death in human SH-SY5Y cells assessed as cell viability at 10 uM pretreated for 2 hrs before MPP+ administration measured after 4 hrs by MTT assay; type: functional; how it was run: as §1
SH-SY5Y [4] = assay: Cytotoxicity in human SH-SY5Y cells at 3 to 30 uM by MTT assay; type: cell-based
How it was run: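 SH-SY5Y human dopaminergic neuroblastoma cells grown at 37 °C, 5% CO2, in DMEM with 10% inactivated FBS and penicillin/streptomycin. Cells detached with 1 mM EGTA in PBS for 15 min, seeded at 1 × 10^4 cells/well, and incubated 24 h. Compounds given at 3, 10 and 30 μM. MTT added to 0.5 mg/mL final for 4 h at 37 °C; formazan read at 550 nm. Run in triplicate.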

SMILES	Activity (SH-SY5Y [1])	Activity (SH-SY5Y [2])	Activity (SH-SY5Y [3])	Activity (SH-SY5Y [4])
C/C=C(\C)C(=O)O[C@@H]1CC[C@]2(CO2)[C@]2(COC(C)=O)[C@@H](OC(C)=O)C[C@@H](C)[C@](C)(C[C@H](OC(C)=O)C3=CC(=O)OC3)[C@@H]12	inactive	inactive	inactive	–
CC(=O)OC[C@@]12[C@@H](OC(C)=O)C[C@@H](C)[C@](C)(C[C@H](O)C3=CC(=O)OC3)[C@H]1[C@H](OC(C)=O)CC[C@]21CO1	inactive	inactive	inactive	–
CC(=O)OC[C@]12[C@@H](OC(C)=O)C[C@@H](C)[C@]3(C)C[C@H](C4=CC(=O)OC4)O[C@H](CC[C@]1(O)CO)[C@H]32 [AJUGACILIATIN G]	69.1%	81.5%	73.6%	–
CC(=O)OC[C@@]12[C@@H](OC(C)=O)C[C@@H](C)[C@](C)(C[C@H](OC(C)=O)C3=CC(=O)OC3)[C@H]1[C@H](OC(C)=O)CC[C@]21CO1	inactive	inactive	inactive	–
CC[C@H](C)C(=O)O[C@@H](C[C@@]1(C)[C@H](C)C[C@H](OC(C)=O)[C@]2(COC(C)=O)[C@@H]1[C@H](OC(=O)[C@@H](C)CC)CC[C@]21CO1)C1=CC(=O)OC1 [AJUGATAKASIN B]	70.2%	84.3%	76.5%	–
C/C=C(\C)C(=O)O[C@@H]1CC[C@](O)(CCl)[C@]2(COC(C)=O)[C@@H](OC(C)=O)C[C@@H](C)[C@](C)(C[C@H](O)C3=CC(=O)OC3)[C@@H]12 [AJUGAMARIN A1 CHLOROHYDRIN]	67.1%	73.8%	69.2%	–
C/C=C(\C)C(=O)O[C@@H](C[C@@]1(C)[C@H](C)C[C@H](OC(C)=O)[C@]2(COC(C)=O)[C@@H]1[C@H](OC(=O)/C(C)=C/C)CC[C@]21CO1)C1=CC(=O)OC1 [AJUGATAKASIN A]	66.3%	78.2%	71.5%	–
C/C=C(\C)C(=O)O[C@@H](C[C@@]1(C)[C@H](C)C[C@H](OC(C)=O)[C@]2(COC(C)=O)[C@@H]1[C@H](OC(=O)[C@@H](C)CC)CC[C@]21CO1)C1=CC(=O)OC1 [AJUGAMARIN H1]	67.3%	87.5%	70.4%	–
CC(=O)OC[C@@]12[C@@H](OC(C)=O)C[C@@H](C)[C@](C)(C[C@H](O)C3=CC(=O)OC3)[C@H]1CCC[C@]21CO1	inactive	inactive	inactive	–
CC[C@H](C)C(=O)O[C@@H](C[C@@]1(C)[C@H](C)C[C@H](OC(C)=O)[C@]2(COC(C)=O)[C@@H]1[C@H](OC(C)=O)CC[C@]2(O)CCl)C1=CC(=O)OC1 [AJUGACILIATIN B]	67.4%	88.2%	80.4%	–
C/C=C(\C)C(=O)O[C@@H](C[C@@]1(C)[C@H](C)C[C@H](OC(C)=O)[C@]2(COC(C)=O)[C@@H]1CCC[C@]21CO1)C1=CC(=O)OC1	inactive	inactive	inactive	–
CC(=O)OC[C@]12[C@@H](OC(C)=O)C[C@@H](C)[C@]3(C)C[C@H](C4=CC(=O)OC4)O[C@H](CC[C@]1(O)CCl)[C@H]32	inactive	inactive	inactive	–
CC[C@H](C)C(=O)O[C@@H]1CC[C@](O)(CCl)[C@]2(COC(C)=O)[C@@H](OC(C)=O)C[C@@H](C)[C@](C)(C[C@H](OC(C)=O)C3=CC(=O)OC3)[C@@H]12	inactive	inactive	inactive	–
C/C=C(\C)C(=O)OC[C@@]12[C@@H](OC(C)=O)C[C@@H](C)[C@](C)(CCC3=CC(=O)OC3)[C@H]1CCC[C@]21CO1	inactive	inactive	inactive	–
C/C=C(\C)C(=O)O[C@@H](C[C@@]1(C)[C@H](C)C[C@H](OC(C)=O)[C@]2(COC(C)=O)[C@@H]1[C@H](OC(C)=O)CC[C@]21CO1)C1=CC(=O)OC1 [AJUGANIPPONIN A]	65.4%	76.6%	69.2%	Non-toxic
C/C=C(\C)C(=O)O[C@@H]1CC[C@]2(CO2)[C@]2(COC(C)=O)[C@@H](OC(C)=O)C[C@@H](C)[C@](C)(C[C@H](O)C3=CC(=O)OC3)[C@@H]12 [AJUGAMARIN A1]	65.3%	81.9%	73.4%	–
CC[C@H](C)C(=O)O[C@@H]1CC[C@]2(CO2)[C@]2(COC(C)=O)[C@@H](OC(C)=O)C[C@@H](C)[C@](C)(C[C@H](O)C3=CC(=O)OC3)[C@@H]12	inactive	inactive	inactive	–
C/C=C(\C)C(=O)OC[C@@]12[C@H](CCC[C@]1(O)CO)[C@@](C)(CCC1=CC(=O)OC1)[C@H](C)C[C@@H]2O	inactive	inactive	inactive	–
C/C=C(\C)C(=O)O[C@@H](C[C@@]1(C)[C@H](C)C[C@H](OC(C)=O)[C@]2(COC(C)=O)[C@@H]1[C@H](OC(=O)/C(C)=C/C)CC[C@]2(O)CCl)C1=CC(=O)OC1	inactive	inactive	inactive	–
C/C=C(\C)C(=O)OC[C@@]12[C@H](CCC[C@]1(O)COC(C)=O)[C@@](C)(CCC1=CC(=O)OC1)[C@H](C)C[C@@H]2O	inactive	inactive	inactive	–
CC(=O)OC[C@]12[C@@H](OC(C)=O)C[C@@H](C)[C@]3(C)C[C@H](C4=CC(=O)OC4)O[C@H](CC[C@]14CO4)[C@H]32 [AJUGACILIATIN H]	65.2%	78.2%	74.2%	–
C/C=C(\C)C(=O)OC[C@@]1(O)CCC[C@@H]2[C@@](C)(CCC3=CC(=O)OC3)[C@H](C)C[C@H](O)[C@]21CO	inactive	inactive	inactive	–
Nc1nc2c(ncn2[C@@H]2O[C@H](CO)[C@@H](O)[C@H]2O)c(=O)[nH]1 [GUANOSINE]	70%	90.1%	79.7%	–
CC[C@H](C)C(=O)O[C@@H](C[C@@]1(C)[C@H](C)C[C@H](OC(C)=O)[C@]2(COC(C)=O)[C@@H]1[C@H](OC(=O)[C@@H](C)CC)CC[C@]2(O)CCl)C1=CC(=O)OC1	inactive	inactive	inactive	–
C/C=C(\C)C(=O)O[C@@H]1CC[C@](O)(CCl)[C@]2(COC(C)=O)[C@@H](OC(C)=O)C[C@@H](C)[C@](C)(C[C@H](OC(C)=O)C3=CC(=O)OC3)[C@@H]12 [AJUGAMARIN A2 CHLOROHYDRIN]	71%	83.7%	79.7%	–
C/C=C(\C)C(=O)OC[C@@]12[C@@H](OC(C)=O)C[C@@H](C)[C@](C)(CCC3=CC(=O)OC3)[C@H]1CCC[C@]2(O)CCl	inactive	inactive	inactive	–
C/C=C(\C)C(=O)O[C@@H]1CC[C@](O)(CCl)[C@]2(COC(C)=O)[C@@H](OC(C)=O)C[C@@H](C)[C@](C)(C[C@H](OC(=O)[C@@H](C)CC)C3=CC(=O)OC3)[C@@H]12	inactive	inactive	inactive	–
C/C=C(\C)C(=O)[C@@H]1CC[C@]2(CO2)[C@]2(COC(C)=O)[C@@H](OC(C)=O)C[C@@H](C)[C@](C)(C[C@H](OC(=O)[C@@H](C)CC)C3=CC(=O)OC3)[C@@H]12	inactive	inactive	inactive	–

Source: ChEMBL document CHEMBL1811884, “Bioactive neo-clerodane diterpenoids from the whole plants of Ajuga ciliata Bunge” (J Nat Prod, 2011)
